Data published in ChEMBL document CHEMBL3817745, “Structure-Activity Relationship for the 4(3H)-Quinazolinone Antibacterials” (J Med Chem, 2016).

Columns and labels:
Format in all cases: functional
Escherichia coli = assay: Antibacterial activity against Escherichia coli ATCC 25922 incubated for 16 to 20 hrs by microdilution method
In short: (§1)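 CLSI broth microdilution. 2-fold serial dilutions were made in cation-adjusted Mueller–Hinton broth, with 5% lysed horse blood added for Streptococcus strains, in triplicate. Inoculum 5×10^5 CFU/mL. Plates incubated 36 °C for 16–20 h. MIC taken as the lowest concentration visibly inhibiting growth.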

Pseudomonas aeruginosa = assay: Antibacterial activity against Pseudomonas aeruginosa […] incubated for 16 to 20 hrs by microdilution method; in short: as §1
Acinetobacter baumannii = assay: Antibacterial activity against Acinetobacter baumannii ATCC 17961 incubated for 16 to 20 hrs by microdilution method; in short: as §1
Klebsiella pneumoniae = assay: Antibacterial activity against Klebsiella pneumoniae ATCC 700603 incubated for 16 to 20 hrs by microdilution method; in short: as §1
Enterococcus faecium = assay: Antibacterial activity against Enterococcus faecium NCTC 7171 incubated for 16 to 20 hrs by microdilution method; in short: as §1
Klebsiella aerogenes = assay: Antibacterial activity against Enterobacter aerogenes ATCC 35029 incubated for 16 to 20 hrs by microdilution method; in short: as §1

| SMILES | MIC (Escherichia coli) [µg/mL] | MIC (Pseudomonas aeruginosa) [µg/mL] | MIC (Acinetobacter baumannii) [µg/mL] | MIC (Klebsiella pneumoniae) [µg/mL] | MIC (Enterococcus faecium) [µg/mL] | MIC (Klebsiella aerogenes) [µg/mL] |
| --- | --- | --- | --- | --- | --- | --- |
| NC(=O)c1cccc(-n2c(/C=C/c3ccc(F)cc3)nc3ccncc3c2=O)c1 | ≥ 16 | ≥ 16 | ≥ 16 | ≥ 16 | ≥ 8 | ≥ 16 |
| N#Cc1ccc(/C=C/c2nc3ccccc3c(=O)n2-c2cccc([N+](=O)[O-])c2)cc1 | ≥ 16 | ≥ 16 | ≥ 16 | ≥ 16 | ≥ 8 | ≥ 16 |
| NC(=O)c1cccc(-n2c(/C=C/c3ccc(Cl)cc3)nc3ccncc3c2=O)c1 | ≥ 16 | ≥ 16 | ≥ 16 | ≥ 16 | ≥ 8 | ≥ 16 |
| CS(=O)(=O)c1ccc(/C=C/c2nc3ccccc3c(=O)n2-c2cccc(C(=O)O)c2)cc1 | ≥ 16 | ≥ 16 | ≥ 16 | ≥ 16 | ≥ 8 | ≥ 16 |
| O=C(O)c1cccc(-n2c(/C=C/c3ccc(C#CCO)cc3)nc3ccccc3c2=O)c1 | ≥ 16 | ≥ 16 | ≥ 16 | ≥ 16 | ≥ 8 | ≥ 16 |
| O=C(O)c1cccc(-n2c(/C=C/c3ccc(F)c(F)c3)nc3ccccc3c2=O)c1 | ≥ 16 | ≥ 16 | ≥ 16 | ≥ 16 | ≥ 8 | ≥ 16 |
| N#Cc1ccc(/C=C/c2nc3ccccc3c(=O)n2-c2cccc(C(=O)NCc3cccnc3)c2)cc1 | ≥ 16 | ≥ 16 | ≥ 16 | ≥ 16 | ≥ 8 | ≥ 16 |
| N#Cc1ccc(/C=C/c2nc3ccccc3c(=O)n2-c2cccc(CC(=O)O)c2)cc1 | ≥ 16 | ≥ 16 | ≥ 16 | ≥ 16 | ≥ 8 | ≥ 16 |
| COc1ncccc1CNc1cccc(-n2c(/C=C/c3ccc(C#N)cc3)nc3ccccc3c2=O)c1 | ≥ 16 | ≥ 16 | ≥ 16 | ≥ 16 | ≥ 8 | ≥ 16 |
| N#Cc1ccc(/C=C/c2nc3ccccc3c(=O)n2-c2cccc(F)c2)cc1 | ≥ 16 | ≥ 16 | ≥ 16 | ≥ 16 | ≥ 8 | ≥ 16 |
| N#Cc1ccc(/C=C/c2nc3ccccc3c(=O)n2-c2cccc(C(=O)NCCC(=O)O)c2)cc1 | ≥ 16 | ≥ 16 | ≥ 16 | ≥ 16 | ≥ 8 | ≥ 16 |
| O=c1c2ccccc2nc(/C=C/c2cccc([N+](=O)[O-])c2)n1-c1cccc(O)c1 | ≥ 16 | ≥ 16 | ≥ 16 | ≥ 16 | ≥ 8 | ≥ 16 |
| O=c1c2ccccc2nc(/C=C/c2ccc(F)cc2)n1-c1cccc([N+](=O)[O-])c1 | ≥ 16 | ≥ 16 | ≥ 16 | ≥ 16 | ≥ 8 | ≥ 16 |
| N#Cc1ccc(/C=C/c2nc3ccccc3c(=O)n2-c2cc[nH]n2)cc1 | ≥ 16 | ≥ 16 | ≥ 16 | ≥ 16 | ≥ 8 | ≥ 16 |
| O=C(O)c1cccc(-n2c(/C=C/c3ccc(F)cc3)nc3ccncc3c2=O)c1 | ≥ 16 | ≥ 16 | ≥ 16 | ≥ 16 | ≥ 8 | ≥ 16 |
| O=c1c2cc(O)ccc2nc(/C=C/c2ccc(F)cc2)n1-c1cccc(O)c1 | ≥ 16 | ≥ 16 | ≥ 16 | ≥ 16 | ≥ 8 | ≥ 16 |
| O=C(O)c1cccc(-n2c(/C=C/c3ccc(F)c(Cl)c3)nc3ccccc3c2=O)c1 | ≥ 16 | ≥ 16 | ≥ 16 | ≥ 16 | ≥ 8 | ≥ 16 |
| CC(C)Nc1cccc(-n2c(/C=C/c3ccc(C#N)cc3)nc3ccccc3c2=O)c1 | ≥ 16 | ≥ 16 | ≥ 16 | ≥ 16 | ≥ 8 | ≥ 16 |
| Cc1ccc(/C=C/c2nc3ccccc3c(=O)n2-c2cccc(O)c2)cc1 | ≥ 16 | ≥ 16 | ≥ 16 | ≥ 16 | ≥ 8 | ≥ 16 |
| O=c1c2ccccc2nc(/C=C/c2ccc([N+](=O)[O-])cc2)n1-c1ccccc1O | ≥ 16 | ≥ 16 | ≥ 16 | ≥ 16 | ≥ 8 | ≥ 16 |
| CS(=O)(=O)NCc1cccc(-n2c(/C=C/c3ccc(C#N)cc3)nc3ccccc3c2=O)c1 | ≥ 16 | ≥ 16 | ≥ 16 | ≥ 16 | ≥ 8 | ≥ 16 |

| SMILES | MIC (Escherichia coli) [µg/mL] | MIC (Pseudomonas aeruginosa) [µg/mL] | MIC (Acinetobacter baumannii) [µg/mL] | MIC (Klebsiella pneumoniae) [µg/mL] | MIC (Enterococcus faecium) [µg/mL] | MIC (Klebsiella aerogenes) [µg/mL] |
| --- | --- | --- | --- | --- | --- | --- |
| O=c1c2ccccc2nc(/C=C/c2cccc(F)c2)n1-c1cccc(O)c1 | ≥ 16 | ≥ 16 | ≥ 16 | ≥ 16 | ≥ 8 | ≥ 16 |
| N#Cc1ccc(/C=C/c2nc3ccncc3c(=O)n2-c2cccc(O)c2)cc1 | ≥ 16 | ≥ 16 | ≥ 16 | ≥ 16 | ≥ 8 | ≥ 16 |
| Nc1cccc(-n2c(/C=C/c3ccc(F)cc3)nc3ccccc3c2=O)c1 | ≥ 16 | ≥ 16 | ≥ 16 | ≥ 16 | ≥ 8 | ≥ 16 |
| N#Cc1ccc(/C=C/c2nc3ccncc3c(=O)n2-c2cccc(C(N)=O)c2)cc1 | ≥ 16 | ≥ 16 | ≥ 16 | ≥ 16 | ≥ 8 | ≥ 16 |
| O=c1c2ccccc2nc(/C=C/C2CCCCC2)n1-c1cccc(O)c1 | ≥ 16 | ≥ 16 | ≥ 16 | ≥ 16 | ≥ 8 | ≥ 16 |
| CC(=O)Oc1cccc(-n2c(/C=C/c3ccc([N+](=O)[O-])cc3)nc3ccccc3c2=O)c1 | ≥ 16 | ≥ 16 | ≥ 16 | ≥ 16 | ≥ 8 | ≥ 16 |
| COC(=O)Nc1cccc(-n2c(/C=C/c3ccc(C#N)cc3)nc3ccccc3c2=O)c1 | ≥ 16 | ≥ 16 | ≥ 16 | ≥ 16 | ≥ 8 | ≥ 16 |
| COC(=O)CCNC(=O)c1cccc(-n2c(/C=C/c3ccc(C#N)cc3)nc3ccccc3c2=O)c1 | ≥ 16 | ≥ 16 | ≥ 16 | ≥ 16 | ≥ 8 | ≥ 16 |
| O=c1c2cnccc2nc(/C=C/c2ccc(F)cc2)n1-c1cccc(O)c1 | ≥ 16 | ≥ 16 | ≥ 16 | ≥ 16 | ≥ 8 | ≥ 16 |
| CC(C)c1ccc(/C=C/c2nc3ccccc3c(=O)n2-c2cccc(O)c2)cc1 | ≥ 16 | ≥ 16 | ≥ 16 | ≥ 16 | ≥ 8 | ≥ 16 |
| O=c1c2cc(Br)ccc2nc(/C=C/c2ccc([N+](=O)[O-])cc2)n1-c1cccc(O)c1 | ≥ 16 | ≥ 16 | ≥ 16 | ≥ 16 | ≥ 8 | ≥ 16 |
| O=c1c2cnccc2nc(/C=C/c2ccc(Cl)cc2)n1-c1cccc(O)c1 | ≥ 16 | ≥ 16 | ≥ 16 | ≥ 16 | ≥ 8 | ≥ 16 |
| CC(=O)Oc1ccc(-n2c(/C=C/c3ccc([N+](=O)[O-])cc3)nc3ccccc3c2=O)cc1 | ≥ 16 | ≥ 16 | ≥ 16 | ≥ 16 | ≥ 8 | ≥ 16 |
| CC(=O)OCC#Cc1ccc(/C=C/c2nc3ccccc3c(=O)n2-c2cccc(C(=O)O)c2)cc1 | ≥ 16 | ≥ 16 | ≥ 16 | ≥ 16 | ≥ 8 | ≥ 16 |
| O=C(NCCO)c1cccc(-n2c(/C=C/c3ccc(F)cc3)nc3ccccc3c2=O)c1 | ≥ 16 | ≥ 16 | ≥ 16 | ≥ 16 | ≥ 8 | ≥ 16 |
| CC(=O)OCCCn1c(/C=C/c2ccc(C#N)cc2)nc2ccccc2c1=O | ≥ 16 | ≥ 16 | ≥ 16 | ≥ 16 | ≥ 8 | ≥ 16 |
| N#Cc1ccc(/C=C/c2nc3cc(N)ccc3c(=O)n2-c2cccc(C(=O)O)c2)cc1 | ≥ 16 | ≥ 16 | ≥ 16 | ≥ 16 | ≥ 8 | ≥ 16 |
| NC(=O)c1cccc(-n2c(/C=C/c3ccc(F)cc3)nc3ccccc3c2=O)c1 | ≥ 16 | ≥ 16 | ≥ 16 | ≥ 16 | ≥ 8 | ≥ 16 |
| O=c1c2ccccc2nc(/C=C/c2ccc([N+](=O)[O-])cc2)n1-c1ccc(O)cc1 | ≥ 16 | ≥ 16 | ≥ 16 | ≥ 16 | ≥ 8 | ≥ 16 |
| COC(=O)Cc1ccc(/C=C/c2nc3ccccc3c(=O)n2-c2cccc(C(=O)O)c2)cc1 | ≥ 16 | ≥ 16 | ≥ 16 | ≥ 16 | ≥ 8 | ≥ 16 |
| CC(=O)OCc1cccc(-n2c(/C=C/c3ccc(C#N)cc3)nc3ccccc3c2=O)c1 | ≥ 16 | ≥ 16 | ≥ 16 | ≥ 16 | ≥ 8 | ≥ 16 |
